Bioassay records: PubChem BioAssay, Broad Institute
SR-BI uptake up = activators of SR-BI mediated DiI-HDL uptake, primary screen, ldlA[mSR-BI] CHO cells, DiI fluorescence. 3 h; 100 = double the neutral-control signal. activation, % at 12.5 µM. 320,000 tested, 0.096% active. AID 504775, 2011;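 active = mean replicate activation of at least 60% and every replicate at or above 60%; inconclusive = mean or all-replicate condition met, but not both; inactive = mean below 60% and not all replicates reaching 60%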;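 also: 0% = median plate neutral-control signal and 100% = twice that signal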
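Assay system: CHO ldlA[mSR-BI] cells, LDL receptor-null, SR-BI overexpressing; medium: Ham's F12 with 0.5% BSA, HEPES 25 mM, pH 7.4; also added: DiI-HDL 10 µg/mL; timing: 3 h uptake period with compound, 37 °C; signal: DiI fluorescence, bottom read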
SR-BI DiI inh = inhibitors of SR-BI mediated HDL lipid uptake, primary screen, ldlA[mSR-BI] cells, fluorescence, single point; Scavenger receptor class B member 1 (Mus musculus), Q61009; ldlA[mSR-BI] CHO cells, DiI-HDL uptake fluorescence, 3 h; inhibition, % at 12.5 µM; 320,000 tested, 0.96% active; AID 488896, 2010;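 active = mean replicate inhibition of at least 70% and a set share of replicates each scoring 70 or more; inconclusive = meets just one of the two criteria; inactive = fails both criteria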;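 also: 0% = median of neutral control wells and 100% = median of positive control wells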
dFosB act = activators of delta FosB homodimer, primary screen, biochemical, fluorescence polarization, TAMRA-CDK5 oligo, single point; 340,000 tested, 0.99% active; purified delta FosB; percent of positive-control signal above neutral wells; activation, % at 25 µM;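 active = mean activation above about 17%, with every replicate also reaching it, limit read from the data, passing the limit was not always enough; inconclusive = only one of the two conditions met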
Dyrk1A ADPGlo = rat Dyrk1A kinase inhibitors, primary screen, biochemical, single point, plate reader | Dual specificity tyrosine-phosphorylation-regulated kinase 1A (Rattus norvegicus), Q63470 | ADP-Glo luminescence, NFATc1 peptide | inhibition, % at 12.5 µM | 310,000 tested, 0.43% active | AID 504441, 2011;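 also: plate controls were vehicle with enzyme for no effect and no enzyme for full effect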
NSD2 HMT inh = NSD2 histone methyltransferase inhibitors, primary screen, biochemical, AlphaScreen, single concentration, set 2. Histone-lysine N-methyltransferase NSD2 (Homo sapiens), O96028. NSD2 peptide methylation, 120 min. inhibition, % at 12.5 µM. 310,000 tested, 0.54% active
Target sequence (O96028 whole entry, looked up): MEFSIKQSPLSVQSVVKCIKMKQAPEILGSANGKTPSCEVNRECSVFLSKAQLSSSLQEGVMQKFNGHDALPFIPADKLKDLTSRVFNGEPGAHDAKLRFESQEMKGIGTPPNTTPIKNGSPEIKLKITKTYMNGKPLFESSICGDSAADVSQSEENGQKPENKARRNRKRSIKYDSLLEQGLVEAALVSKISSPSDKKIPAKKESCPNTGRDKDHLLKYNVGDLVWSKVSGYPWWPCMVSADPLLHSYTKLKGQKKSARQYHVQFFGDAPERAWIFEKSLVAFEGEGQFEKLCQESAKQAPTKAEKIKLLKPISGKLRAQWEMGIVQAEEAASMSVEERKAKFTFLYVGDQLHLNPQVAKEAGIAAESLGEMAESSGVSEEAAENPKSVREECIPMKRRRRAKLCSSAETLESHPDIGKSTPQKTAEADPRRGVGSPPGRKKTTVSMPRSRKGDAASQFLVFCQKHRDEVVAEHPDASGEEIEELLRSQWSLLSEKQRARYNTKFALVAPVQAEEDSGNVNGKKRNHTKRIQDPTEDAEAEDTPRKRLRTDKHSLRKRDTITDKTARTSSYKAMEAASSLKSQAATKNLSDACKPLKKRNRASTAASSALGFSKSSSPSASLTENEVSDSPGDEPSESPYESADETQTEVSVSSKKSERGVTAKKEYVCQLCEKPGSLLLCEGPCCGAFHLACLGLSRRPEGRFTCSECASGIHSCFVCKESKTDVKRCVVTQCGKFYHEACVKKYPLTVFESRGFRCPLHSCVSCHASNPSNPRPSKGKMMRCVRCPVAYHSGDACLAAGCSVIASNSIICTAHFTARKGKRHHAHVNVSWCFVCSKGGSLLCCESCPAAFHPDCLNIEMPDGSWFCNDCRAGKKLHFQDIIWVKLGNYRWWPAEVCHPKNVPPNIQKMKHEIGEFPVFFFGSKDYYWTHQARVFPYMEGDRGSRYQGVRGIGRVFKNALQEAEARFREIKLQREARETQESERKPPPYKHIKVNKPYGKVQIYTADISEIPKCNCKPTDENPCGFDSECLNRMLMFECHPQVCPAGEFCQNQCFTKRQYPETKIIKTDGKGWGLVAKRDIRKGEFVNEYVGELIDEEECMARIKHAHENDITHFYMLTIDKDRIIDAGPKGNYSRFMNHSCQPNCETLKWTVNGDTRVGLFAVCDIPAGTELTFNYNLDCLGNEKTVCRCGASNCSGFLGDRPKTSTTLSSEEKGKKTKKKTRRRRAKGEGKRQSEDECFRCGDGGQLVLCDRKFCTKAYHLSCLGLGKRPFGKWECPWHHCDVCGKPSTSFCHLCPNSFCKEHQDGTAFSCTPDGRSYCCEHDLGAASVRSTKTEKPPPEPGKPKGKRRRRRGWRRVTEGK
CDK5 inh = inhibitors of human CDK5/p35 kinase, primary screen, biochemical, single concentration; inhibition, % at 10 µM; Recombinant CDK5/p35, ADP-Glo luminescence, 60 min; 330,000 tested, 0.01% active;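 active = highest replicate inhibition of at least 50% and at least 75% of replicates reaching 50%; inconclusive = only one of the two criteria met; inactive = both criteria failed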;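 also: plate controls were DMSO neutral control for no effect and GW8510 at 10 µM for full effect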
AlphaScreen art = AlphaScreen signal interference with preloaded methylated product, dose response, artefact control for NSD2 inhibitor project, biochemical, cherry-picked samples; AID 1053174, 2014; AlphaScreen artifact counterscreen, preloaded methylated H4 peptide; 1,500 tested, 9.4% active; AC35, µM (series often up to 10 µM), without a hit: at the top dose activity change, negative = signal loss; shares compounds with NSD2 HMT inh; call rule not given here
* marks the source's active call; other numbers are inactive results; u = inconclusive; x = not tested or not shown; + = active, no number. This is a sample that favours compounds with a hit; in the whole collection about 2.5% have one here. Rule as the data show it, unless noted: active = inhibition above about 50%; inactive = the rest.

SMILES	SR-BI uptake up	SR-BI DiI inh	dFosB act	Dyrk1A ADPGlo	NSD2 HMT inh	CDK5 inh	AlphaScreen art
O=C1C=C(Nc2ccc(O)cc2)C(=O)c2ccccc21	-10	10	-11	13	x	1	x
O=C(NC1CCN(S(=O)(=O)c2ccccc2)CC1)c1cccc(F)c1	7	-7	-1	-2	-2	1	x
CCN(CC)CCCN(Cc1cc2cc3c(cc2[nH]c1=O)OCO3)C(=S)NCc1ccco1	7	-7	-3	-4	74*	2	-1%
COc1ccc(NC(=O)CN(C)S(=O)(=O)c2ccc(C)cc2)c([N+](=O)[O-])c1	6	-6	-2	-2	67*	1	-4%
CC1C/C(=C\c2cccnc2)C(=O)/C(=C/c2cccnc2)C1 (stereo unspecified)	1	-1	-8	-3	58*	0	-8%
Nc1c(C(=O)Nc2ccccc2)sc2nc3c(c(-c4ccco4)c12)CCCC3	-32	32	-8	-3	1	0	x
COc1ccc(/C=N/Nc2cc(N3CCCC3)nc(N3CCCC3)n2)cc1	-49	49	23*	15	102*	-1	-9%
O=C(Nc1nnc(SCc2cccc3ccccc23)s1)C1COc2ccccc2O1 (stereo unspecified)	1	-1	6	0	63*	1	-1%
O=c1c2ccccc2nnn1CSc1nc2ccccc2c(=O)n1CCCO	11	-11	-10	x	52*	1	1%
COc1ccc(C2=NN(C(=O)CCC(=O)O)C(c3ccc(OC)cc3)C2)cc1 (stereo unspecified)	1	-1	11	-3	-4	0	x
Cc1ccc(O)c(NC(=O)c2cc3nc4c(c(C(F)(F)F)n3n2)CCc2ccccc2-4)c1	0	0	-8	-3	70*	-1	-4%
O=C(NCc1cccnc1)c1ccc2c(c1)OCO2	7	-7	2	19	66*	-1	-3%
CCN(CC(=O)Nc1ccc(NC(C)=O)cc1)C(=O)c1ccc2c(c1)OCO2	12	-12	-4	9	2	-3	x
COc1cc(/C=N\Nc2nc3ccccc3[nH]2)cc(OC)c1OC	-48	48	16	9	-6	3	x
CCCc1[nH]n(-c2nc3ccccc3s2)c(=O)c1C=NCCCN(CC)CC	11	-11	0	11	54*	-2	1%
Cc1ccc(C(O)c2ncc(-c3ccc4ccccc4c3)[nH]2)c(C)c1 (stereo unspecified)	x	x	x	x	2	x	x
COc1cc(/C=N/NC(=O)C(=O)/C=C2\NC3(CCCC3)Cc3ccccc32)ccc1O	-70	u	-7	-4	2	-5	x
CCc1ccc(N2C(=O)C3C(C2=O)N2CCCN2C3c2ccccc2)cc1 (stereo unspecified)	2	-2	-7	1	64*	-1	0%
CC(=O)Nc1ccc(NC(=O)/C=C/c2ccc3c(c2)OCO3)cc1	-11	11	-2	2	2	3	x
O=C(NCC(c1cccs1)N1CCOCC1)c1cc(S(=O)(=O)N2CCOCC2)ccc1F (stereo unspecified)	6	-6	2	-4	-3	2	x
Cc1cc(C)cc(N(CC(=O)NC2CCC(C)CC2)S(=O)(=O)c2ccc(Br)s2)c1 (stereo unspecified)	x	x	x	x	1	x	x
CC(C)n1cc(CN2CCCC(CO)(Cc3cccc(Cl)c3)C2)cn1 (stereo unspecified)	x	x	1	x	x	1	x
CN(CC(=O)Nc1ccc(Cl)c(Cl)c1)C(=O)C1CCC1	7	-7	3	-3	-3	1	x
Nc1c(C(=O)OCC2CCCO2)c2nc3ccccc3nc2n1C1CCCCC1 (stereo unspecified)	-35	35	5	3	76*	0	-7%
CCc1nnc(NC(=O)COc2ccc3c(c2)OCO3)s1	x	x	11	3	100*	0	-1%
SMILES	SR-BI uptake up	SR-BI DiI inh	dFosB act	Dyrk1A ADPGlo	NSD2 HMT inh	CDK5 inh	AlphaScreen art
O=C(NCc1ccccc1F)C1CCN(C(=O)c2sccc2-n2cccc2)CC1	-69	69	1	5	5	0	x
CCN(CC)CCNC(=O)c1cc2cc(Br)ccc2s1	11	-11	0	x	56*	0	-4%
Cc1ccc(NC(=O)CCC(=O)c2ccccc2)cc1	1	-1	0	x	-5	1	x
CC(=O)c1cccc(NC(=O)CC2CCCC2)c1	-3	3	-4	-4	53*	0	-3%
CCOC(=O)C1=C(C)OC2(O)c3ccccc3C(=O)C12O (stereo unspecified)	x	x	x	x	107*	x	1%
O=C1[C@@H]2Cc3c([nH]c4ccccc34)C(c3ccccc3)N2C(=O)CN1C1CCN(Cc2ccccc2)CC1 (stereo partly specified)	-10	10	3	6	2	-8	x
COC(=O)c1c(SCc2cccc3ccccc23)nc(=O)[nH]c1C	4	-4	-19	10	4	0	x
Cc1ccccc1NS(=O)(=O)c1ccc(C(=O)NN2CCCCC2)cc1	x	9	-11	1	-4	1	x
CCS(=O)(=O)Nc1ccc(-c2nnc(SCC(=O)OC)o2)cc1	7	-7	-3	0	x	1	x
Cc1cc(OCC(=O)N2CCC[C@@H]2C(=O)O)c2c(C)c(C)c(=O)oc2c1	23	-23	-3	-9	x	1	x
NC(=O)c1ccc(SCC(=O)OCC(=O)NCc2ccco2)c([N+](=O)[O-])c1	-10	10	-4	10	-14	1	x
O=C(CN1CCN(S(=O)(=O)c2ccc(Cl)c(C(F)(F)F)c2)CC1)NC(=O)NC1CCCCC1	0	0	-9	11	-1	0	x
Cn1c(SCn2nnc3ccccc3c2=O)nc2ccccc2c1=O	x	x	x	x	0	x	x
COc1cc(C(=O)NC(C)c2ccc3ccccc3c2)cc(Cl)c1O (stereo unspecified)	8	-8	3	-3	74*	-2	-2%
COC1(NC(=O)c2ccccc2)C(C)=CC(=O)C=C1C	15	-15	-1	3	10	0	x
Cc1ccc(/C=N/NC(=O)c2nnn(-c3nonc3N)c2CNc2ccccc2)cc1	-20	20	9	-6	-2	-2	x
Cc1ccccc1C1=C/C(=C(\SS/C(C(=O)c2ccc(OCC(=O)O)c(Cl)c2Cl)=C2\C=C(c3ccccc3C)SS2)C(=O)c2ccc(OCC(=O)O)c(Cl)c2Cl)SS1	-29	29	-20	x	53*	-1	5.2µM*
